Activity calls are given as the source filed them. The calls are words filed in the database; no cut-off is given here.
Key:
[1] = molecular target: T1, Sigma intracellular receptor 2 (Rattus norvegicus) (UniProt Q5U3Y7); assay: Displacement of [3H]DTG from sigma2 receptor in rat liver membranes at 1 uM after 120 mins by scintillation counting method relative to control; type: cell membranes
T1 sequence (whole entry): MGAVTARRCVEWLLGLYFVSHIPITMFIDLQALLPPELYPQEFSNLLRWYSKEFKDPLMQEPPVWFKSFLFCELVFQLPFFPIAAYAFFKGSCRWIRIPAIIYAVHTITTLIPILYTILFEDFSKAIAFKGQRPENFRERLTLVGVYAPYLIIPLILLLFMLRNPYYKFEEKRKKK

[2] = molecular target: T2, Sigma intracellular receptor 2 (Rattus norvegicus, UniProt Q5U3Y7); assay: Displacement of [3H]DTG from sigma2 receptor in rat liver membranes after 120 mins by scintillation counting method; type: cell membranes
T2 sequence (Q5U3Y7 whole entry): T1 sequence (whole entry)

[3] = test system: Mus musculus; assay: (§1) Anti-inflammatory activity against C57BL/6 mouse model of MOG-induced autoimmune encephalomyelitis assessed as reduction in immune cell infiltration in to lumbar spinal cord at 100 uL of 20 uM solution administered ip starting from day 1 post immunization and measured 9 to 16 days post Mycobacterium tuberculosis H37Ra/MOG immunization by hematoxylin and eosin staining based microscopic method; type: functional, organism-based
In short: (§2)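 C57BL/6 wild-type mice, 8–12 weeks old, were kept under SPF conditions and immunized with MOG peptide. From day 1 after immunization they received a daily ip injection of 100 µl of a 20 µM solution; controls received PBS. Clinical signs were checked daily. Tissues were taken at disease peak, days 12–15 after immunization.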

[4] = test system: T-cell; assay: Inhibition of PMA/ionomycin-stimulated C57BL/6 mouse T cells activation assessed as CD69-positive cells at 5 ug/ml treated for 48 hrs starting from 12 hrs post PMA/ionomycin stimulation by flow cytometry (reference value: 37.2%); type: functional; design: scale not given: the % may be the effect or the level left
[5] = test system: Mus musculus; assay: Anti-inflammatory activity against C57BL/6 mouse model of MOG-induced autoimmune encephalomyelitis assessed as inhibition of development of clinical symptoms at 100 uL of 20 uM solution administered ip starting from day 1 post immunization and measured 9 to 16 days post Mycobacterium tuberculosis H37Ra/MOG immunization; type: functional, organism-based; in short: as §2
[6] = test system: Mus musculus; assay: as §1, with “in TH17” for “in immune”, “cell population” for “cell infiltration”, “in” for “in to”, “by immunofluorescence” for “by hematoxylin and eosin staining based”; type: functional, organism-based; in short: as §2
[7] = test system: Dendritic cell; assay: Anti-inflammatory activity in PMA/ionomycin-stimulated human PBMC-derived dendritic cells assessed as reduction in IFNgamma production at 5 ug/ml treated for 48 hrs starting from 12 hrs post PMA/ionomycin stimulation by flow cytometry; type: functional, cell-based
In short: (§3)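 PBMC were prepared from heparinized blood of healthy donors by Ficoll gradient, and DC or T cells were negatively enriched with magnetic kits. Cells were activated 12 h with PMA (5 ng/ml) plus ionomycin (500 ng/ml), then cultured 48 h with compound or PBS. Flow cytometry was gated on HLA-DR⁺CD11c⁺ for DC and CD3⁺ for T cells, with intracellular IFN-γ; n=3 donors.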

[8] = test system: T-cell; assay: Anti-inflammatory activity in PMA/ionomycin-stimulated human PBMC-derived T cells assessed as reduction in IFNgamma production at 5 ug/ml treated for 48 hrs starting from 12 hrs post PMA/ionomycin stimulation by flow cytometry; type: functional, cell-based; in short: as §3
[9] = test system: Mus musculus; assay: Anti-inflammatory activity against C57BL/6 mouse model of MOG-induced autoimmune encephalomyelitis assessed as CD45-positive leukocytes at 100 uL of 20 uM solution administered ip starting from day 1 post immunization and measured 9 to 16 days post Mycobacterium tuberculosis H37Ra/MOG immunization by flow cytometry (reference value: 4.4%); type: functional; in short: as §2
[10] = test system: Mus musculus; assay: as §1, with “inflammatory foci” for “immune cell infiltration”, “in” for “in to”; type: functional, organism-based; in short: as §2
[11] = test system: T-cell; assay: Inhibition of PMA/ionomycin-stimulated C57BL/6 mouse T cells activation assessed as CD44-positive cells at 5 ug/ml treated for 48 hrs starting from 12 hrs post PMA/ionomycin stimulation by flow cytometry (reference value: 9.6%); type: functional; design: scale not given: the % may be the effect or the level left
[12] = test system: Dendritic cell; assay: Anti-inflammatory activity in PMA/ionomycin-stimulated C57BL/6 mouse bone marrow derived dendritic cells assessed as reduction in IFNgamma production at 5 ug/ml treated for 48 hrs starting from 12 hrs post PMA/ionomycin stimulation by flow cytometry; type: functional, cell-based
In short: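 Bone marrow from tibias and femurs was cultured 9 days with GM-CSF (150 U/ml) and IL-4 (75 U/ml). From day 7 to day 9, cells were stimulated with PMA (5 ng/ml) plus ionomycin (500 ng/ml) with or without compound. On day 9, cells were gated on MHC-II⁺CD11c⁺ and stained for intracellular IFN-γ; n=5 mice.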

[13] = test system: Dendritic cell; assay: Immunomodulatory activity in PMA/ionomycin-stimulated human PBMC-derived dendritic cells assessed as increase in IL-10 production at 5 ug/ml treated for 48 hrs starting from 12 hrs post PMA/ionomycin stimulation; type: functional, cell-based
In short: (§4)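 Human PBMC-derived cells from healthy donors were activated with PMA (5 ng/ml) plus ionomycin (500 ng/ml), then cultured with compound or PBS. Cytokines were quantified in the culture supernatants; n=3 donors.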

[14] = test system: Dendritic cell; assay: Immunomodulatory activity in PMA/ionomycin-stimulated C57BL/6 mouse bone marrow derived dendritic cells assessed as increase in IL-10 production at 5 ug/ml treated for 48 hrs starting from 12 hrs post PMA/ionomycin stimulation; type: functional, cell-based
[15] = test system: T-cell; assay: Immunomodulatory activity in PMA/ionomycin-stimulated human PBMC-derived T cells assessed as increase in IL-10 production at 5 ug/ml treated for 48 hrs starting from 12 hrs post PMA/ionomycin stimulation; type: functional, cell-based; in short: as §4
[16] = test system: T-cell; assay: Immunomodulatory activity in PMA/ionomycin-stimulated C57BL/6 mouse T cells assessed as increase in IL-10 production at 5 ug/ml treated for 48 hrs starting from 12 hrs post PMA/ionomycin stimulation; type: functional, cell-based
In short: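 Mouse lymph-node T cells were activated 12 h with PMA (5 ng/ml) plus ionomycin (500 ng/ml), then cultured 48 h with compound or PBS. Secreted cytokines were measured in the culture supernatants; n=5 mice per group.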

[17] = test system: T-cell; assay: Anti-inflammatory activity in PMA/ionomycin-stimulated C57BL/6 mouse T cells assessed as reduction in IFNgamma production at 5 ug/ml treated for 48 hrs starting from 12 hrs post PMA/ionomycin stimulation by flow cytometry; type: functional, cell-based
In short: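 Total T cells were isolated from wild-type mouse lymph nodes with a Pan T cell kit. Cells were activated 12 h with PMA (5 ng/ml) plus ionomycin (500 ng/ml), then cultured 48 h with compound or PBS. Analysis was by flow cytometry gated on CD3, with intracellular IFN-γ after permeabilization; n=5 mice.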

Structure (SMILES): COC(=O)N1CCN(C(=O)Cc2ccc(Cl)c(Cl)c2)[C@@H]2[C@@H](N3CCCC3)CCC[C@@H]21 (racemic)
- inhibition [1]: 8%

Structure (SMILES): O=C(Cc1ccc(Cl)c(Cl)c1)N1CCN(CCCCF)[C@H]2CCC[C@H](N3CCCC3)[C@H]21 (racemic)
- inhibition [1]: 8%

Structure (SMILES): CC(C)(C)OC(=O)N1CCN(C(=O)Cc2ccc(Cl)c(Cl)c2)[C@@H]2[C@@H](N3CCCC3)CCC[C@@H]21 (racemic)
- inhibition [1]: 16%

Structure (SMILES): CCCCN1CCN(C(=O)Cc2ccc(Cl)c(Cl)c2)[C@@H]2[C@@H](N3CCCC3)CCC[C@@H]21 (racemic)
- Ki [2]: 1300 nM

Structure (SMILES): O=C(Cc1ccc(Cl)c(Cl)c1)N1CCN(Cc2ccc(F)cc2)[C@H]2CCC[C@H](N3CCCC3)[C@H]21 (racemic)
- inhibition [1]: 0%

Structure (SMILES): CN1CCN(C(=O)Cc2ccc(Cl)c(Cl)c2)[C@H]2[C@@H]1CCC[C@@H]2N1CCCC1
- inhibition [1]: 4%

Structure (SMILES): O=C(Cc1ccc(Cl)c(Cl)c1)N1CCN(CCF)[C@H]2CCC[C@H](N3CCCC3)[C@H]21 (racemic)
- inhibition [1]: 3%

Structure (SMILES): O=C(Cc1ccc(Cl)c(Cl)c1)N1CCN[C@H]2CCC[C@H](N3CCCC3)[C@H]21 (racemic)
- inhibition [1]: 5%
- Activity [3]: Active
- Activity [4]: 25.6%
- inhibition [5]: Active
- Activity [6]: Active
- Activity [7]: inactive
- Activity [8]: inactive
- Activity [9]: 0.5%
- Activity [10]: Active
- Activity [11]: 7.6%

Structure (SMILES): CCN1CCN(C(=O)Cc2ccc(Cl)c(Cl)c2)[C@H]2[C@@H]1CCC[C@@H]2N1CCCC1 (relative stereo)
- inhibition [1]: 16%

Structure (SMILES): O=C(Cc1ccc(Cl)c(Cl)c1)N1CCN(C(=O)COCCF)[C@H]2CCC[C@H](N3CCCC3)[C@H]21 (relative stereo)
- inhibition [1]: 0%

Structure (SMILES): CCCN1CCN(C(=O)Cc2ccc(Cl)c(Cl)c2)[C@@H]2[C@@H](N3CCCC3)CCC[C@@H]21 (racemic)
- Ki [2]: 2400 nM

Structure (SMILES): O=C(Cc1ccc(Cl)c(Cl)c1)N1CCN(Cc2cn(CCF)nn2)[C@H]2CCC[C@H](N3CCCC3)[C@H]21 (racemic)
- inhibition [1]: 0%
- Activity [12]: Active
- Activity [3]: Active
- Activity [13]: Active
- Activity [4]: 14.8%
- Activity [14]: Active
- inhibition [5]: Active
- Activity [6]: Active
- Activity [15]: Active
- Activity [16]: Active
- Activity [7]: Active
- Activity [17]: Active
- Activity [8]: Active
- Activity [9]: 0.2%
- Activity [10]: Active
- Activity [11]: 10.4%
